Measurements: ChEMBL document CHEMBL3877264, “Quinolidene-rhodanine conjugates: Facile synthesis and biological evaluation” (Eur J Med Chem, 2017)
≈ marks a conversion by molar mass, not a printed value.

Experiments:
Staphylococcus aureus [1] = assay: Growth inhibition of Staphylococcus aureus NCIM 2010 at 10 ug/ml measured after 12 hrs relative to control; type: functional; details: NCIM 2010, 12 h, read-out: GI
Outline: (§1)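 Bacteria grown in LB at 37 °C and 180 rpm to OD 1. Compounds added to wells, then 0.1% inoculum of 1 OD culture (620 nm). Growth read as OD at 620 nm after 8 h for gram-negative and after 12 h for gram-positive strains.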

Bacillus subtilis = assay: Growth inhibition of Bacillus subtilis NCIM 2079 at 3 ug/ml measured after 12 hrs relative to control; type: functional; details: NCIM 2079, 12 h, read-out: GI; outline: as §1
Pseudomonas fluorescens [2] = assay: Growth inhibition of Pseudomonas fluorescens NCIM 2036 at 30 ug/ml measured after 8 hrs relative to control; type: functional; details: NCIM 2036, 8 h, read-out: GI; outline: as §1
Pseudomonas fluorescens [3] = assay: Growth inhibition of Pseudomonas fluorescens NCIM 2036 at 10 ug/ml measured after 8 hrs relative to control; type: functional; details: NCIM 2036, 8 h, read-out: GI; outline: as §1
Staphylococcus aureus [4] = assay: Antibacterial activity against of Staphylococcus aureus NCIM 2010 measured after 12 hrs; type: functional; details: NCIM 2010, 12 h; outline: as §1
[5] = system: Mycobacterium tuberculosis; assay: Growth inhibition of Mycobacterium tuberculosis H37Ra ATCC 25177 at active stage at 100 ug/ml measured after 8 days by XTT dye based two fold dilution method relative to control; type: functional; details: H37Ra ATCC 25177, 192 h, read-out: GI
Outline: (§2)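 MTB H37Ra was grown in Dubos medium, then exposed in Mycobacterium pheli minimal medium (pH 6.6) to compounds dissolved in DMSO. The assay ended on day 8 (active) or day 12 (dormant). Viable cells were measured by XTT reduction menadione assay at 470 nm, blank-corrected, relative to vehicle control. Triplicates were expressed as mean ± SD. MIC came from dose-response curves.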

[6] = system: Mycobacterium tuberculosis; assay: Growth inhibition of Mycobacterium tuberculosis H37Ra ATCC 25177 at active stage at 50 ug/ml measured after 8 days by XTT dye based two fold dilution method relative to control; type: functional; details: H37Ra ATCC 25177, 192 h, read-out: GI; outline: as §2
[7] = system: Mycobacterium tuberculosis; assay: Growth inhibition of Mycobacterium tuberculosis H37Ra ATCC 25177 at dormant stage at 100 ug/ml measured after 12 days by XTT dye based two fold dilution method relative to control; type: functional; details: H37Ra ATCC 25177, 288 h, read-out: GI; outline: as §2
[8] = system: Mycobacterium tuberculosis; assay: Growth inhibition of Mycobacterium tuberculosis H37Ra ATCC 25177 at dormant stage at 25 ug/ml measured after 12 days by XTT dye based two fold dilution method relative to control; type: functional; details: H37Ra ATCC 25177, 288 h, read-out: GI; outline: as §2
[9] = system: Mycobacterium tuberculosis; assay: Growth inhibition of Mycobacterium tuberculosis H37Ra ATCC 25177 at dormant stage at 1.56 ug/ml measured after 12 days by XTT dye based two fold dilution method relative to control; type: functional; details: H37Ra ATCC 25177, 288 h, read-out: GI; outline: as §2
[10] = system: Mycobacterium tuberculosis; assay: Growth inhibition of Mycobacterium bovis BCG ATCC 35743 at dormant stage at 100 ug/ml measured after 12 days by nitrate reductase dye based two fold dilution method relative to control; type: functional; details: BCG str. ATCC 35743, 288 h, read-out: GI
Outline: (§3)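 M. bovis BCG was grown in Dubos medium and assayed in Mycobacterium pheli minimal medium (pH 6.6), with compounds from DMSO stocks. Incubation lasted 8 days for active and 12 days for dormant cultures. Viability was read by nitrate reductase at 540 nm against cell-free blanks, with vehicle set as 100% growth. Primary screen was at 30, 10 and 3 µg/ml, in triplicate, mean ± SD. MIC was taken from dose-response curves.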

[11] = system: Mycobacterium tuberculosis; assay: Growth inhibition of Mycobacterium bovis BCG ATCC 35743 at dormant stage at 50 ug/ml measured after 12 days by nitrate reductase dye based two fold dilution method relative to control; type: functional; details: BCG str. ATCC 35743, 288 h, read-out: GI; outline: as §3
[12] = system: Mycobacterium tuberculosis; assay: Growth inhibition of Mycobacterium bovis BCG ATCC 35743 at dormant stage at 25 ug/ml measured after 12 days by nitrate reductase dye based two fold dilution method relative to control; type: functional; details: BCG str. ATCC 35743, 288 h, read-out: GI; outline: as §3
[13] = system: Mycobacterium tuberculosis; assay: Growth inhibition of Mycobacterium bovis BCG ATCC 35743 at dormant stage at 12.5 ug/ml measured after 12 days by nitrate reductase dye based two fold dilution method relative to control; type: functional; details: BCG str. ATCC 35743, 288 h, read-out: GI
[14] = system: Mycobacterium tuberculosis; assay: Growth inhibition of Mycobacterium bovis BCG ATCC 35743 at dormant stage at 6.25 ug/ml measured after 12 days by nitrate reductase dye based two fold dilution method relative to control; type: functional; details: BCG str. ATCC 35743, 288 h, read-out: GI; outline: as §3
[15] = system: Mycobacterium tuberculosis; assay: Growth inhibition of Mycobacterium bovis BCG ATCC 35743 at dormant stage at 3.13 ug/ml measured after 12 days by nitrate reductase dye based two fold dilution method relative to control; type: functional; details: BCG str. ATCC 35743, 288 h, read-out: GI; outline: as §3
[16] = system: Mycobacterium tuberculosis; assay: Growth inhibition of Mycobacterium bovis BCG ATCC 35743 at dormant stage at 0.78 ug/ml measured after 12 days by nitrate reductase dye based two fold dilution method relative to control; type: functional; details: BCG str. ATCC 35743, 288 h, read-out: GI; outline: as §3
[17] = system: Mycobacterium tuberculosis; assay: Growth inhibition of Mycobacterium bovis BCG ATCC 35743 at active stage at 50 ug/ml measured after 8 days by nitrate reductase dye based two fold dilution method relative to control; type: functional; details: BCG str. ATCC 35743, 192 h, read-out: GI
[18] = system: Mycobacterium tuberculosis; assay: Growth inhibition of Mycobacterium bovis BCG ATCC 35743 at active stage at 6.25 ug/ml measured after 8 days by nitrate reductase dye based two fold dilution method relative to control; type: functional; details: BCG str. ATCC 35743, 192 h, read-out: GI; outline: as §3
[19] = system: Mycobacterium tuberculosis; assay: Growth inhibition of Mycobacterium bovis BCG ATCC 35743 at active stage at 0.78 ug/ml measured after 8 days by nitrate reductase dye based two fold dilution method relative to control; type: functional; details: BCG str. ATCC 35743, 192 h, read-out: GI; outline: as §3
[20] = system: Mycobacterium tuberculosis; assay: Growth inhibition of Mycobacterium bovis BCG ATCC 35743 at dormant stage at 30 ug/ml measured after 12 days by nitrate reductase dye based two fold dilution method relative to control; type: functional; details: BCG str. ATCC 35743, 288 h, read-out: GI; outline: as §3
Candida albicans = assay: Antifungal activity against Candida albicans NCIM 3471 by standard agar method; type: functional
Outline: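 MICs determined by standard agar method; DMSO as solvent control.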

[21] = Cytotoxicity against primary HUVEC assessed as growth inhibition at 100 ug/ml measured after 48 hrs by MTT assay relative to control; type: toxicity, cell-based; details: human, read-out: GI
[22] = Cytotoxicity against human THP1 cells measured after 48 hrs by MTT assay; type: toxicity, cell-based, THP-1
Outline: (§4)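 MTT assay with 48 h compound exposure. THP-1 macrophages made by 24 h PMA treatment. Each concentration tested in triplicate in one experiment. % cytotoxicity = (control−test)/(control−blank)×100, with control = cells + DMSO and blank = medium without cells. IC50 from % survival versus concentration plots.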

[23] = Cytotoxicity against human THP1 cells assessed as growth inhibition at 100 ug/ml measured after 48 hrs by MTT assay relative to control; type: toxicity, cell-based, THP-1; details: read-out: GI; outline: as §4
[24] = Cytotoxicity against […]-differentiated human THP1 cells assessed as growth inhibition at 100 ug/ml measured after 48 hrs by MTT assay relative to control; type: toxicity, cell-based, THP-1; details: read-out: GI; outline: as §4
[25] = Cytotoxicity against human A549 cells measured after 48 hrs by MTT assay; type: toxicity, cell-based
[26] = Cytotoxicity against human PANC1 cells assessed as growth inhibition at 100 ug/ml measured after 48 hrs by MTT assay relative to control; type: toxicity, cell-based, PANC-1; details: read-out: GI
[27] = Selectivity index, ratio of GI50 for human THP1 cells to MIC for Mycobacterium tuberculosis H37Ra ATCC 25177 at dormant stage; type: toxicity, cell-based, THP-1; details: read-out: Selectivity Index
Outline: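 SI is the cell-line GI50 divided by the dormant-stage mycobacterial MIC. […] THP-1 macrophages were PMA-differentiated for 24 h.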

O=C1NC(=S)S/C1=C\c1cc2cc(Cl)ccc2nc1Cl
inhibition of growth at 10 µg/mL (Staphylococcus aureus [1]): 114% | inhibition of growth at 3 µg/mL (Bacillus subtilis): 62.8% | inhibition of growth at 30 µg/mL (Pseudomonas fluorescens [2]): 99.8% | inhibition of growth at 10 µg/mL (Pseudomonas fluorescens [3]): 101% | MIC (Staphylococcus aureus [4]): 2.55 µg/mL (≈ 7.47 µM) | inhibition of growth at 100 µg/mL [5]: 92.7% | inhibition of growth at 50 µg/mL [6]: 97.5% | inhibition of growth at 100 µg/mL [7]: 85.4% | inhibition of growth at 25 µg/mL [8]: 96.8% | inhibition of growth at 1.56 µg/mL [9]: 32.4% | inhibition of growth at 100 µg/mL [10]: 98.7% | inhibition of growth at 50 µg/mL [11]: 101% | inhibition of growth at 25 µg/mL [12]: 100% | inhibition of growth at 12.5 µg/mL [13]: 100% | inhibition of growth at 6.25 µg/mL [14]: 101% | inhibition of growth at 3.13 µg/mL [15]: 100% | inhibition of growth at 0.78 µg/mL [16]: -9.1% | inhibition of growth at 50 µg/mL [17]: 99.7% | inhibition of growth at 6.25 µg/mL [18]: 100% | inhibition of growth at 0.78 µg/mL [19]: 7.4% | inhibition of growth at 30 µg/mL [20]: 99.2% | MIC (Candida albicans): 100 µg/mL (≈ 293 µM) | inhibition at 48 h, 100 ug/ml [21]: 25.9% | GI50 at 48 h [22]: > 100 µg/mL | inhibition at 48 h, 100 ug/ml [23]: 28.7% | inhibition at 48 h, 100 ug/ml [24]: 29.1% | GI50 at 48 h [25]: > 100 µg/mL | inhibition at 48 h, 100 ug/ml [26]: 25.2% | selectivity ratio [27]: 15.6
